Data from ChEMBL document CHEMBL1141689, “Synthesis and biological evaluation of 2-amino-3-(3',4',5'-trimethoxybenzoyl)-6-substituted-4,5,6,7-tetrahydrothieno[2,3-c]pyridine derivatives as antimitotic agents and inhibitors of tubulin polymerization” (Bioorg Med Chem Lett, 2008).
pIC50: −log10 of the molar value.

How the values were obtained:
[1] = Antiproliferative activity against human Molt4/C8 cells; format: functional, cell-based; details: MOLT-4
[2] = Inhibition of tubulin polymerization
[3] = tested on: K562; assay: Cell cycle arrest in human K562 cells assessed as accumulation at S phase at 70 nM after 24 hrs using propidium iodide staining by flow cytometry; format: functional
[4] = tested on: CCRF-CEM; assay: Antiproliferative activity against human CEM cells; format: cell-based
[5] = tested on: K562; assay: Cell cycle arrest in human K562 cells assessed as accumulation at sub G0/G1 phase at 70 nM after 24 hrs using propidium iodide staining by flow cytometry; format: functional
[6] = tested on: FM3A; assay: Antiproliferative activity against mouse FM3A cells; format: functional, cell-based
[7] = organism: Bos taurus; assay: Displacement of [3H]colchicine from bovine brain tubulin at 5 uM
[8] = tested on: K562; assay: Cell cycle arrest in human K562 cells assessed as accumulation at G2/M phase at 70 nM after 24 hrs using propidium iodide staining by flow cytometry; format: functional
[9] = organism: Bos taurus; assay: Displacement of [3H]colchicine from bovine brain tubulin at 1 uM
[10] = tested on: K562; assay: Cell cycle arrest in human K562 cells assessed as accumulation at G0/G1 phase at 70 nM after 24 hrs using propidium iodide staining by flow cytometry; format: functional
[11] = tested on: L1210; assay: Antiproliferative activity against mouse L1210 cells; format: functional, cell-based
[12] = tested on: K562; assay: Cell cycle arrest in human K562 cells assessed as accumulation at sub G0/G1 phase at 500 nM after 24 hrs using propidium iodide staining by flow cytometry; format: functional
Summary of the method: (§1)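 K562 leukaemia cells were cultured 24 h with compound or without compound as a control, then washed once in ice-cold PBS. They were resuspended at 1 × 10^6/mL in hypotonic propidium iodide (50 μg/mL) in 0.1% sodium citrate with 0.03% (v/v) Nonidet P-40 and incubated 30 min. DNA content was read by flow cytometry as single-parameter histograms, and cell-cycle phase distribution was modelled from them.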

[13] = tested on: K562; assay: Cell cycle arrest in human K562 cells assessed as accumulation at G0/G1 phase at 500 nM after 24 hrs using propidium iodide staining by flow cytometry; format: functional; summary of the method: as §1
[14] = tested on: K562; assay: Cell cycle arrest in human K562 cells assessed as accumulation at G2/M phase at 500 nM after 24 hrs using propidium iodide staining by flow cytometry; format: functional; summary of the method: as §1
[15] = tested on: K562; assay: Cell cycle arrest in human K562 cells assessed as accumulation at S phase at 500 nM after 24 hrs using propidium iodide staining by flow cytometry; format: functional; summary of the method: as §1
[16] = tested on: K562; assay: Cell cycle arrest in human K562 cells assessed as accumulation at G0/G1 phase at 80 nM after 24 hrs using propidium iodide staining by flow cytometry; format: functional; summary of the method: as §1
[17] = tested on: K562; assay: Cell cycle arrest in human K562 cells assessed as accumulation at sub G0/G1 phase at 80 nM after 24 hrs using propidium iodide staining by flow cytometry; format: functional; summary of the method: as §1
[18] = tested on: K562; assay: Cell cycle arrest in human K562 cells assessed as accumulation at S phase at 80 nM after 24 hrs using propidium iodide staining by flow cytometry; format: functional; summary of the method: as §1
[19] = tested on: K562; assay: Cell cycle arrest in human K562 cells assessed as accumulation at G2/M phase at 80 nM after 24 hrs using propidium iodide staining by flow cytometry; format: functional; summary of the method: as §1

Row | pIC50 [4] | pIC50 [11] | Structure (SMILES) | pIC50 [1] | pIC50 [6] | also measured
1 | 7.05 | 7.60 | COC(=O)N1CCc2c(sc(N)c2C(=O)c2cc(OC)c(OC)c(OC)c2)C1 | 7.35 | 7.34 | pIC50 [2]: 6.22; Activity [3]: 33%; Activity [5]: 11%; Activity [7]: 84%; Activity [8]: 33%; Activity [9]: 71%; Activity [10]: 34%
2 | 5.77 | 5.68 | CCN1CCc2c(sc(N)c2C(=O)c2cc(OC)c(OC)c(OC)c2)C1 | 5.74 | 5.72 | –
3 | < 5.00 | < 5.00 | COc1cc(C(=O)c2c(N)sc3c2CCN(C(=O)NC2CCCCC2)C3)cc(OC)c1OC | < 5.00 | < 5.00 | –
4 | < 5.00 | < 5.00 | COc1cc(C(=O)c2c(N)sc3c2CCN(Cc2ccccc2)C3)cc(OC)c1OC | < 5.00 | < 5.00 | –
5 | – | – | COc1ccc(/C=C\c2cc(OC)c(OC)c(OC)c2)cc1O [COMBRETASTATIN A4] | 8.80 | – | Activity [7]: 99%; Activity [9]: 90%
6 | 5.74 | 5.31 | CNC(=S)N1CCc2c(sc(N)c2C(=O)c2cc(OC)c(OC)c(OC)c2)C1 | 5.80 | 5.55 | –
7 | < 5.00 | < 5.00 | COc1cc(C(=O)c2c(N)sc3c2CCN(C(=S)NC(C)(C)C)C3)cc(OC)c1OC | < 5.00 | < 5.00 | –
8 | < 5.00 | < 5.00 | COc1cc(C(=O)c2c(N)sc3c2CCN(C(=O)OCC(C)C)C3)cc(OC)c1OC | < 5.00 | < 5.00 | –
9 | < 5.00 | < 5.00 | COc1cc(C(=O)c2c(N)sc3c2CCN(C(=S)NC(C)C)C3)cc(OC)c1OC | < 5.00 | < 5.00 | –
10 | 7.13 | 7.05 | COc1cc(C(=O)c2c(N)sc3ccccc23)cc(OC)c1OC | 7.14 | 7.00 | pIC50 [2]: 5.72; Activity [7]: 71%; Activity [9]: 25%
11 | < 5.00 | < 5.00 | COc1cc(C(=O)c2c(N)sc3c2CCN(C(=O)NC(C)C)C3)cc(OC)c1OC | < 5.00 | < 5.00 | –
12 | 5.08 | < 5.00 | COc1cc(C(=O)c2c(N)sc3c2CCN(C(=O)OCc2ccccc2)C3)cc(OC)c1OC | 5.12 | < 5.00 | –
13 | 5.92 | 5.96 | CCCOC(=O)N1CCc2c(sc(N)c2C(=O)c2cc(OC)c(OC)c(OC)c2)C1 | 6.33 | 5.85 | –
14 | < 5.00 | < 5.00 | COc1cc(C(=O)c2c(N)sc3c2CCN(C(=O)Oc2ccccc2)C3)cc(OC)c1OC | < 5.00 | < 5.00 | –
15 | – | 5.96 | COc1cc(C(=O)c2c(N)sc3c2CCN(C(=S)NC2CCCCC2)C3)cc(OC)c1OC | 6.12 | 5.85 | –
16 | 5.17 | 5.17 | CCNC(=S)N1CCc2c(sc(N)c2C(=O)c2cc(OC)c(OC)c(OC)c2)C1 | 5.32 | 5.16 | –
17 | 5.85 | 5.41 | COc1cc(C(=O)c2c(N)sc3c2CCN(C(C)=O)C3)cc(OC)c1OC | 5.96 | 5.92 | –
18 | < 5.00 | < 5.00 | CCCCNC(=O)N1CCc2c(sc(N)c2C(=O)c2cc(OC)c(OC)c(OC)c2)C1 | < 5.00 | < 5.00 | –
19 | < 5.00 | < 5.00 | COc1cc(C(=O)c2c(N)sc3c2CCN(C(=O)NCc2ccc(F)cc2)C3)cc(OC)c1OC | < 5.00 | < 5.00 | –
20 | < 5.00 | < 5.00 | COc1cc(C(=O)c2c(N)sc3c2CCN(C(=O)Nc2ccccc2)C3)cc(OC)c1OC | < 5.00 | < 5.00 | –
21 | < 5.00 | < 5.00 | CCCN1CCc2c(sc(N)c2C(=O)c2cc(OC)c(OC)c(OC)c2)C1 | < 5.00 | < 5.00 | –
22 | < 5.00 | < 5.00 | COc1cc(C(=O)c2c(N)sc3c2CCN(C(=O)OC(C)(C)C)C3)cc(OC)c1OC | < 5.00 | < 5.00 | –
23 | < 5.00 | < 5.00 | COc1cc(C(=O)c2c(N)sc3c2CCN(C(=O)NCc2ccccc2)C3)cc(OC)c1OC | < 5.00 | < 5.00 | –

Row | Structure (SMILES) | pIC50 [4] | pIC50 [11] | pIC50 [1] | pIC50 [6] | also measured
24 | COc1cc(C(=O)c2c(N)sc3cnccc23)cc(OC)c1OC | 6.00 | 6.43 | 6.47 | 6.40 | Activity [12]: 14%; Activity [7]: 27%; Activity [13]: 19%; Activity [14]: 54%; Activity [15]: 27%
25 | CCOC(=O)N1CCc2c(sc(N)c2C(=O)c2cc(OC)c(OC)c(OC)c2)C1 | 6.36 | 7.02 | 6.54 | 7.24 | pIC50 [2]: 6.22; Activity [16]: 30%; Activity [17]: 10%; Activity [18]: 30%; Activity [19]: 40%; Activity [7]: 82%; Activity [9]: 67%
26 | COc1cc(C(=O)c2c(N)sc3c2CCN(C)C3)cc(OC)c1OC | < 5.00 | < 5.00 | < 5.00 | < 5.00 | –
